# Screens deposited in PubChem BioAssay by several laboratories.
# H9c2 TAG inh: triacylglycerol accumulation inhibition. H9c2 cells, Nile Red lipid (TAG) fluorescence; cells loaded with 200 µM oleic acid. inhibition, % at 12.5 µM. 0.66% of 230,000 active. AID 651582;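 active = pattern-corrected inhibition of lipid staining of at least 50% with the nuclear-stain viability signal not falling by more than 50%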;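 note: 0% = DMSO wells and 100% = triacsin C control wells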
# sPLA2-III inh: Inhibits HGIII-sPLA2 liposome hydrolysis, primary screen; 0.56% of 370,000 active; Q9NZ20; QFRET BODIPY PC-A2 liposome hydrolysis, fluorescence; inhibition, % at 12.2 µM;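 active = inhibition above mean plus 3 SD of compounds lying within the high and low control bounds, cut at about 19% in these data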;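 note: 0% = median of test compound wells and 100% = no enzyme DMSO wells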
# Target sequence (Q9NZ20 whole entry, looked up): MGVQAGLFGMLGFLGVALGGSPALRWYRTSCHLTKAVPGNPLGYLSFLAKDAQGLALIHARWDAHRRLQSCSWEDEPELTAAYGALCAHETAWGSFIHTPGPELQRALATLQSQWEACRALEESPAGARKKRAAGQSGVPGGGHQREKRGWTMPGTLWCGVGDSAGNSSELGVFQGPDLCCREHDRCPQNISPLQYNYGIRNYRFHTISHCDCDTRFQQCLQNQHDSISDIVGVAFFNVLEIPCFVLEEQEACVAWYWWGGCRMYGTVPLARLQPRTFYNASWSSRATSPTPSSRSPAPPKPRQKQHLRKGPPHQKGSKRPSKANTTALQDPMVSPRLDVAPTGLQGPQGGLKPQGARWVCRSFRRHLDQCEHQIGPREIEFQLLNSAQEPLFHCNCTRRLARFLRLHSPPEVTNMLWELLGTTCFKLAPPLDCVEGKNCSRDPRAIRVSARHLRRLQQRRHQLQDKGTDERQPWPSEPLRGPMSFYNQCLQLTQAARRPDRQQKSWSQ
# Efflux pump inh: antifungal efflux pump inhibition, Nile Red retention; inhibition, % at 10 µM; AID 485275; 0.44% of 330,000 active; S. cerevisiae Candida pump triplex;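 active = plate passing quality check with inhibition over a set limit, or well fluorescence over plate mean plus 4 SD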;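 note: Nile Red retained in pooled yeast measured as flow cytometry median fluorescence; 0% = buffer negative control and 100% = Enniatin B positive control; higher means more Nile Red kept so more efflux inhibition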
# MT1-MMP act inh: MT1-MMP (human) activation inhibition | HT1080 RFP-PRO-GFP cells, GFP/RFP ratio fluorescence, overnight; percent of plate control window, DMSO zero | P50281 | AID 651647 | GFP/RFP ratio change, % at 20 µM | 0.061% of 360,000 active;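 active = GFP/RFP ratio change of at least 30% with cell ATP level not reduced by more than half and red fluorescence within 50% of control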
#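 Compound: 20 µM single dose, 1% DMSO / System: HT1080 RFP-PRO-GFP cells / Controls: DMSO and RFP-L50D-GFP cell wells / Read-out basis: GFP/RFP fluorescence ratio / Schedule: overnight compound exposure at 37 °C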
# MT1-MMP conf: validation of inhibitors of human MT1-MMP activation. 10% of 200 active. shares compounds with MT1-MMP act inh. HT1080 RFP-PRO-GFP cells, GFP and RFP fluorescence ratio, overnight. inhibition, % at 20 µM;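 active = inhibition of at least 50% in the primary cell screen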
# hGIII sPLA2 conf: human GIII-sPLA2 inhibition, confirmation. shares compounds with sPLA2-III inh. inhibition, % at 12.2 µM. 34% of 2,000 active. recombinant hGIII-sPLA2, BODIPY PC-A2 QFRET fluorescence;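 active = mean inhibition across triplicates above the hit cutoff set in the earlier primary screen, cut at about 19% in these data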;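 note: 0% = enzyme with DMSO and 100% = DMSO wells lacking enzyme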
# BODIPY interf: counter-screen for HGIII-sPLA2 inhibitors: 535nm fluorescence interference; shares compounds with sPLA2-III inh; BODIPY FL product fluorescence interference, QFRET; inhibition, % at 12.2 µM; 8.5% of 2,000 active; AID 743282;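 active = average inhibition above the solvent-only control mean plus 3 SD, cut at about 6% in these data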;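 note: 0% = DMSO with substrate plus product and 100% = DMSO with substrate alone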
# BODIPY interf DR: interferes with 535nm fluorescence in dose response counter-screen; shares compounds with sPLA2-III inh; AID 743455; BODIPY FL product fluorescence interference, cell-free; 240 tested, under 10 active; IC50, µM;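 active = IC50 at or below 10 µM; inactive = IC50 above 10 µM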
# * hit, by the source's call; . = not tested or not shown. Compounds with a hit are over-represented: about 1.3% of the library has one in this group of screens.
SMILES,H9c2 TAG inh,sPLA2-III inh,Efflux pump inh,MT1-MMP act inh,MT1-MMP conf,hGIII sPLA2 conf,BODIPY interf,others
COc1ccc(-n2cnc3c(N)nc(N)nc32)cc1,-15.7,20.2*,.,-0.8,.,-1.9,-4.7,
CC(C)C[C@H](NC1(C(=O)NC2CCCCC2)CCN(C)CC1)C(=O)NCC(c1ccccc1)c1ccccc1,.,1.7,.,.,.,.,.,
CN1/C(=C\C=N\NC(=O)c2ccc(O)cc2)C(C)(C)c2ccccc21,.,-10.1,-0.9,59.2*,36.6,.,.,
O=S(=O)(O)c1cc(Cl)cc(N=Nc2ccc(O)cc2O)c1O,-10.6,48.6*,.,62.0*,45.8,-38.3,-14.6,
COc1ccc(OC)c(/C=C/c2ccnc3ccccc23)c1,18.1,-8.6,.,-6.0,.,.,.,
COc1ccc(/C=C/C(=O)NC(=S)Nc2ccc(C(=O)O)cc2)cc1,.,19.9*,0.1,3.3,.,2.5,-6.1,
Cc1ccc2ccccc2[n+]1CCCS(=O)(=O)[O-],14.2,1.0,0.1,-9.1,.,.,.,
Nc1ccc(CC(N)c2csc(Nc3cc(Oc4ccccc4)ncn3)n2)cc1 (configuration not stated),28.6,14.8,.,-8.8,.,.,.,
O=C1/C(=C\c2cccc(O)c2O)SC(=S)N1Cc1ccccc1,.,-8.4,-0.1,11.6,.,.,.,
CC(C)NC(=S)N/N=C/c1cc(Br)ccc1O,.,29.0*,-0.1,-0.7,.,4.9,4.9,
NC(=O)c1cc(C(=O)c2ccc(Cl)cc2)c[nH]1,-3.3,-2.4,0.1,-2.3,.,.,.,
O=C(NCCc1ccc(Cl)cc1)c1cccc(NC2=NC3CS(=O)(=O)CC3S2)c1 (configuration not stated),-11.8,-1.1,0.0,0.1,.,.,.,
CC1=C/C(=C(/c2cc(C)c(O)c(Br)c2)c2ccccc2S(=O)(=O)O)C=C(Br)C1=O,.,-13.3,0.0,63.3*,50.1*,.,.,
Cc1ccc(C(=O)NC(=S)/C=C2\N(C)c3ccccc3C2(C)C)cc1,-47.9,29.6*,1.3,40.3*,23.2,44.9*,1.6,BODIPY interf DR=>122
COc1cc(NC(=O)Cc2c(C(=O)O)n(C)c3ccccc23)cc(OC)c1OC,3.3,-8.5,-0.1,0.6,.,.,.,
Nc1ccc(NC(=O)c2ccccc2)c2c1C(=O)c1ccccc1C2=O,24.1,3.0,0.0,38.3*,26.7,.,.,
O=C(NC1CCCCN(Cc2cccc(Cl)c2)C1=O)c1ccc2ccccc2c1 (configuration not stated),.,-5.1,.,.,.,.,.,
CCn1c(=O)c(=O)[nH]c2cc(C(=O)NC3CCCc4ccccc43)ccc21 (configuration not stated),.,2.1,0.3,31.3*,34.1,.,.,
C#CCNC(=O)C[C@H]1C[C@@]2(C(=O)OC)C(=C[C@H](C(C)C)O[C@@H]2C2CC2)N(CCCCCCCC)C1=O,.,-0.6,.,.,.,.,.,
Cc1cc(C)cc(NC(=S)NCc2ccc3[nH]c4c(c3c2)CCCC4)c1,19.1,-4.0,0.2,5.6,.,.,.,
Cc1ccc(Nc2n[nH]c(=S)s2)cc1,6.0,23.9*,.,-3.0,.,34.3*,0.5,BODIPY interf DR=>122
CC1(C)CCCN(C(=O)c2ccc3c(c2NCCO)C(=O)c2ccccc2C3=O)C1,.,26.5*,0.3,40.0*,32.4,35.5*,-14.1,BODIPY interf DR=>122
COc1ccc(-c2sc3cc4c(cc3c2-c2ccc(OCCN3CCOCC3)cc2)OCO4)cc1,17.6,5.3,0.4,.,.,.,.,
O=[N+]([O-])c1ccc(O)c(/C=N/NC(=S)Nc2ccc(Cl)cc2Cl)c1,13.8,39.7*,-0.2,-11.2,.,30.6*,19.8*,
Cc1cccc(N2CCN(C(=O)c3ccncc3)CC2)c1C,-8.5,-0.3,0.0,-3.9,.,.,.,
CN(CCCS(=O)(=O)[O-])c1ccc(/C=C/c2ccc3ccccc3[n+]2C)cc1,.,21.4*,0.3,39.7*,17.4,5.9,-6.8,
OC[C@@H](O)[C@H](O)C(/C=N/Nc1ccccc1)=N\Nc1ccccc1,7.6,20.0*,-0.3,4.8,.,23.0*,3.1,
COc1cc(C(=O)NCCOc2ccc(Cl)cc2)ccc1OCc1c(C)noc1C,-0.8,-9.6,0.0,.,.,.,.,
O=C1c2ccccc2C(=O)c2c(NCCCN(CCO)CCO)cccc21,.,19.8*,.,30.1*,28.1,31.3*,-7.3,BODIPY interf DR=>122
